Assay [1] has as its system A549. As to the kind of experiment: In vitro cytotoxic activity against human lung A549 cell line. It counts as functional, cell-based. The method in brief: (§1)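 MTT assay on human cells grown in DMEM with 10% FBS and penicillin/streptomycin at 37 °C, 5% CO2. About 5000 cells/well; compounds diluted with DMSO are added after 24 h for 48 h. Then 1 mg/mL MTT (final) in serum-free, phenol-red-free RPMI for 4 h. Formazan dissolved in 2-propanol, OD 550 nm (ref 690 nm).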

Assay [2] has as its system HT-29. Put plainly: In vitro cytotoxic activity against human colon HT-29 cell line. It counts as functional, cell-based. The method in brief:
as §1

A further assay relates to L1210. Put plainly: In vitro cytotoxic activity against murine leukemia cell line L1210. It counts as functional, cell-based. The settings on record: Mus musculus.
Another assay concerns Calf thymus DNA. As to the kind of experiment: In vitro inhibition of calf thymus DNA/ethidium bromide complex formation. Type of assay: nucleic-acid assay. The method in brief: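 Ethidium displacement: compounds added to 5 mM Tris-HCl/0.5 mM EDTA buffer, pH 8, containing calf thymus DNA (1 µg/mL) and ethidium bromide (1 µg/mL). EC50 is the concentration halving DNA/ethidium complex fluorescence. Mean of two experiments.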

Assay [3] concerns HCT-116. As to the kind of experiment: In vitro cytotoxic activity against human colon HCT116 cell line. It counts as functional, cell-based. The method in brief:
as §1

For assay [4], the system named is MDA-MB-231. As to the kind of experiment: In vitro cytotoxic activity against human breast MDA-MB-231 cell line. Type of assay: functional, cell-based. In short, it runs like this: as §1
The subject of assay [5] is HRT-18 cell line. Put plainly: In vitro inhibition of HRT-18 (human colon) cell proliferation. It counts as functional, cell-based. In short, it runs like this:
as §1

Assay [6] has as its system HCT-116. As to the kind of experiment: In vitro cytotoxic activity against human colon HCT116 cell line ( standard deviation in parenthesis). It counts as functional, cell-based. In short, it runs like this: as §1
Assay [7] relates to HRT-18 cell line. Put plainly: In vitro cytotoxic activity against human colon […] cell line ( standard deviation in parenthesis). It counts as functional, cell-based. The method in brief: as §1
Assay [8] concerns MDA-MB-231. Put plainly: In vitro cytotoxic activity against human breast MDA-MB-231 cell line ( standard deviation in parenthesis). Type of assay: functional, cell-based. The method in brief:
as §1

Assay [9] has as its system HT-29. As to the kind of experiment: In vitro cytotoxic activity against human colon HT-29 cell line ( standard deviation in parenthesis). It counts as functional, cell-based. The method in brief:
as §1

In assay [10] the test system is HRT-18 cell line. As to the kind of experiment: In vitro cytotoxic activity against human colon HRT-18 cell line. Type of assay: functional, cell-based. The method in brief:
(§2)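 MTT assay on human tumour cells grown in DMEM with 10% FBS, penicillin and streptomycin at 37 °C, 5% CO2. About 5000 cells/well were seeded, and compounds diluted with DMSO were added after 24 h. After 48 h exposure, 1 mg/mL MTT (final) was added for 4 h. Formazan was dissolved in 2-propanol and read at 550 nm (reference 690 nm).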

Assay [11] deals with A549. Put plainly: In vitro cytotoxic activity against human lung A549 cell line). Type of assay: functional, cell-based. In short, it runs like this: as §2
Assay [12] concerns A549. As to the kind of experiment: In vitro cytotoxic activity against human lung A549 cell line ( standard deviation in parenthesis). Type of assay: functional, cell-based. The method in brief: as §2

Molecules are shown by their SMILES. Where only a bound is given, the exact number is not on record here.

As a reminder, the IC50 is the concentration at which inhibition is half-maximal. Usually EC50 stands for the concentration at which the effect is half-maximal. As to `COc1cccc2c1Oc1c3c(cc4c1c-2nn4CCN1CCCCC1)OC(C)(C)C=C3`, the IC50 in the assay on A549 [1] turned out to be 31 µM; with HT-29 [2], 6 µM; in the assay with L1210, 16.5 µM; in the assay on HCT-116 [3], 54 µM; in the assay with MDA-MB-231 [4], 37 µM; in the assay on HRT-18 cell line [5], 12 µM. This compound also registered an EC50 in the assay on Calf thymus DNA of 290 µM.
Turning to `CC1(C)C=Cc2c(cc3c4c(nn3CCOS(C)(=O)=O)-c3ccccc3Oc24)O1`, the 50% inhibitory concentration (IC50) in the assay with HCT-116 [6] is 33 µM; in the assay with HRT-18 cell line [7], 22 µM; in the assay with A549 [1] it was more than 100 µM; in the assay on MDA-MB-231 [8], 53 µM; in the assay with L1210, 31.9 µM; with HT-29 [9] it was 24 µM.
Consider `COc1cccc2c1Oc1c3c(cc4c1c-2nn4CCOS(C)(=O)=O)OC(C)(C)C=C3`, for which half-maximal inhibition with L1210 (IC50) required 26.7 µM.
For `COc1cccc2c1Oc1c3c(cc4c1c-2nn4CCN(C)C)OC(C)(C)C=C3`, the half-inhibitory concentration (IC50) came to 50 µM in the assay on A549 [1]; 9 µM in the assay on HT-29 [2]; 14.6 µM with L1210; 51 µM in the assay on HCT-116 [3]; 48 µM in the assay on MDA-MB-231 [4]; 17 µM with HRT-18 cell line [5]. The compound also returned an EC50 with Calf thymus DNA of 150 µM.
As to `O=C1c2c(O)ccc(O)c2C(=O)c2c(NCCNCCO)ccc(NCCNCCO)c21` [MITOXANTRONE], the IC50 with MDA-MB-231 [8] is 1 µM. In the assay with Calf thymus DNA, this compound came in with a concentration for a half-maximal effect (EC50) of 3.4 µM.
For `COc1ccc2c(c1)-c1nn(CCOS(C)(=O)=O)c3cc4c(c(c13)N2C)C=CC(C)(C)O4`, the IC50 in the assay on HCT-116 [6] was 12 µM; with A549 [1] it was more than 100 µM; in the assay with MDA-MB-231 [8], 12 µM; in the assay on L1210 it was 0.4 µM; with HT-29 [9], 18 µM.
Regarding `CC1(C)C=Cc2c(cc3c4c(nn3CCOS(C)(=O)=O)-c3ccccc3Sc24)O1`, the concentration for half-maximal inhibition (IC50) was 44 µM in the assay with HCT-116 [6]; 30 µM in the assay on HRT-18 cell line [7]; more than 100 µM in the assay with MDA-MB-231 [8]; 15 µM in the assay on L1210; 45 µM in the assay on HT-29 [9]. This compound also displayed an EC50 in the assay on Calf thymus DNA of more than 500 µM.
On to `COc1cccc2c1Oc1c3c(cc4c1c-2nn4CCN1CCCC1)OC(C)(C)C=C3`, for which the IC50 in the assay with A549 [1] was found to be 33 µM; with HT-29 [2], 8 µM; in the assay on L1210, 10.6 µM; in the assay with HCT-116 [3], 43 µM; in the assay on MDA-MB-231 [4], 11 µM; in the assay with HRT-18 cell line [5], 60 µM. Also, the concentration giving a half-maximal response (EC50) with Calf thymus DNA was found to be 71.7 µM.
For the compound `CCN(CC)CCn1nc2c3c(c4c(cc31)OC(C)(C)C=C4)Oc1ccccc1-2`, the IC50 with A549 [1] was 10 µM; with HT-29 [2], 9 µM; in the assay with L1210 it was 9.1 µM; with HCT-116 [3] it was 40 µM; in the assay on MDA-MB-231 [4] it was 9 µM; in the assay on HRT-18 cell line [5] it was 5 µM.
For the compound `CC1(C)C=Cc2c(cc3c4c(nn3CCO)-c3ccccc3Oc24)O1`, the IC50 in the assay on A549 [1] is more than 100 µM; in the assay on HT-29 [2], 12 µM; in the assay with L1210, more than 10 µM; in the assay with HCT-116 [3] it was 28 µM; in the assay with MDA-MB-231 [4] it was 100 µM; in the assay on HRT-18 cell line [5] it was 4 µM.
Turning to `COc1cc2c(c3c1c(=O)c1ccccc1n3C)C=CC(C)(C)O2` [ACRONINE], the IC50 with HT-29 [2], with HRT-18 cell line [10], with HCT-116 [3] and in the assay on A549 [11] was more than 100 µM in each case. A half-maximal response with Calf thymus DNA (EC50) required 270 µM.
For `CC1(C)C=Cc2c(cc3c4c(nn3CCN3CCCCC3)-c3ccccc3Oc24)O1`, the IC50 with A549 [1] worked out at 15 µM; with HT-29 [2] it was 6.5 µM; in the assay with L1210, 10.1 µM; in the assay with HCT-116 [3] it was 20 µM; in the assay on MDA-MB-231 [4] it was 20 µM; with HRT-18 cell line [5] it was 10 µM.
Take `CCN(CC)CCn1nc2c3c(c4c(cc31)OC(C)(C)C=C4)Oc1c(OC)cccc1-2`: the IC50 is 33 µM in the assay with A549 [1]; 9 µM with HT-29 [2]; 9.9 µM in the assay on L1210; 41 µM with HCT-116 [3]; 11 µM in the assay on MDA-MB-231 [4]; 30 µM in the assay with HRT-18 cell line [5]. The compound also gave a 50% effective concentration (EC50) in the assay on Calf thymus DNA of 273 µM.
Turning to `COc1cccc2c1Oc1c3c(cc4c1c-2nn4CCO)OC(C)(C)C=C3`, the IC50 is more than 100 µM in the assay on A549 [1]; more than 100 µM in the assay on HT-29 [2]; more than 10 µM with L1210; 64 µM in the assay with HCT-116 [3]; more than 100 µM with MDA-MB-231 [4]; more than 100 µM in the assay with HRT-18 cell line [5]. The compound also gave an EC50 with Calf thymus DNA of 274 µM.
With `Cc1c2ccncc2c(C)c2c1[nH]c1ccccc12` [ELLIPTECINE], the figures for the IC50 in the assay on MDA-MB-231 [8], with HT-29 [9] and with A549 [12] were 2.3 µM, 15 µM and 10 µM, respectively. Besides, in the assay on Calf thymus DNA, the concentration for a half-maximal effect (EC50) came out at 22.2 µM.
`CN1c2ccccc2-c2nn(CCOS(C)(=O)=O)c3cc4c(c1c23)C=CC(C)(C)O4`: the IC50 with HCT-116 [6] came out at 49 µM; with L1210 it was 2.5 µM; in the assay on HT-29 [9] it was 20 µM.
For the compound `CN(C)CCn1nc2c3c(c4c(cc31)OC(C)(C)C=C4)Oc1ccccc1-2`, the IC50 came out at 32 µM in the assay with A549 [1]; 18 µM in the assay on HT-29 [2]; 9.8 µM in the assay with L1210; 54 µM in the assay with HCT-116 [3]; 50 µM in the assay on MDA-MB-231 [4]; 50 µM in the assay with HRT-18 cell line [5]. In the assay with Calf thymus DNA, this compound came in with an EC50 of 431 µM.
Take `CC1(C)C=Cc2c(cc3c4c(nn3CCN3CCCC3)-c3ccccc3Oc24)O1`: the IC50 is 27 µM with A549 [1]; 9 µM in the assay with HT-29 [2]; 8.3 µM in the assay with L1210; 42 µM in the assay on HCT-116 [3]; 12 µM with MDA-MB-231 [4]; 30 µM in the assay on HRT-18 cell line [5].

Values taken from ChEMBL document CHEMBL1135469, “Design, synthesis, and antiproliferative activity of some new pyrazole-fused amino derivatives of the pyranoxanthenone, pyranothioxanthenone, and pyranoacridone ring systems: a new class of cytotoxic agents” (J Med Chem, 2002).
